Data on 16 compounds can be found in ChEMBL document CHEMBL1138962, “Exploration of a new type of antimalarial compounds based on febrifugine” (J Med Chem, 2006).

Values after ≈ are worked out from the molar mass of the structure shown.

The term ED50 denotes the dose that gives a 50% effect, or the effect in half of the subjects. Broadly, the EC50 is the concentration needed to bring the measured effect to its halfway point. A higher EC50 goes with a less potent agent. In general, LD50 refers to the dose at which mortality reaches 50%. Read a high LD50 as lower toxicity.

One series deals with Plasmodium berghei. Kind of series: Antimalarial activity against Plasmodium berghei NK65 infected ICR mice (Mus musculus) peroral dose. Format: functional.
Conditions: not given
In short, it runs like this:
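P. berghei NK65 4-day suppressive test. Male ICR mice (18-20 g) infected i.v. with 10⁶ parasitized red cells. Compounds suspended in 5% gum arabic, given orally 2 h post-infection (Day 0), then once daily Days 1-3. Day 4 tail-vein blood, parasitaemia from thin blood films; ED50 from dose-response curve.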
Regarding `O=C(C[C@H]1NCCC[C@@H]1O)Cn1cnc2ccsc2c1=O` (relative stereo), the ED50 was found to be 2.95 mg/kg.

Still in this series, the particulars now being: Plasmodium berghei, NK65, po.
Regarding `O=c1c2ccccc2ncn1CCC[C@H]1NCCC[C@@H]1O`, the 50% effect level (ED50) was put at a dose of 22.5 mg/kg.
`O=C(C[C@@H]1NCCC[C@H]1O)Cn1cnc2ccccc2c1=O` (single isomer, unassigned) [FEBRIFUGINE] came in with an ED50 of 0.41 mg/kg. Compared with the last compound, the ED50 is about 55-fold lower.
Still for that read-out and setting: the result for `CCN(CC)CCCC(C)Nc1ccnc2cc(Cl)ccc12` (stereo not drawn) [CHLOROQUINE] reads 1.53 mg/kg.

A further series relates to Plasmodium falciparum. Put plainly: Antimalarial activity against chloroquine-sensitive Plasmodium falciparum FCR3 by pLDH reporter assay.
Conditions: not given
Format: functional, organism-based. In short, it runs like this:
(§1)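 P. falciparum cultured in human A+ erythrocytes in RPMI-1640 (25 mM HEPES, hypoxanthine, gentamicin) with 10% human plasma, 37 °C, 93% N2/4% CO2/3% O2. Asynchronous parasites at 2.0% hematocrit, 0.5% parasitaemia. Compound added in water or 5% DMSO, 72 h at 37 °C. pLDH read-out: Malstat, then NBT/PES, formazan at 650 nm. EC50 from dose-response curve.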
`O=C(C[C@H]1NCCC[C@@H]1O)Nc1nc(O)c2ccccc2n1`: the EC50 is > 1 µg/mL.
With `O=C(CN1CCCC(O)C1)Cn1cnc2ccccc2c1=O` (stereo not drawn), the EC50 was > 1 µg/mL.
On the same count and under the same terms, the result for `O=C(COC1CCCNC1)Cn1cnc2ccccc2c1=O` (stereo not drawn) reads > 1 µg/mL; that for `O=c1c2ccccc2ncn1CCC[C@H]1NCCC[C@@H]1O`, 0.0225 µg/mL (≈ 0.0783 µM).
As to `O=c1c2ccccc2ncn1CCCC[C@H]1NCCC[C@@H]1O`, the EC50 is > 1 µg/mL.
Still for that read-out and setting: the same measure for `O=c1c2ccccc2ncn1CC[C@H]1NCCC[C@@H]1O`: > 1 µg/mL.
On the same count and under the same terms, the same measure for `CC[C@H](O)[C@@H](CC(=O)Cn1cnc2ccccc2c1=O)NC`: > 1 µg/mL; for `O=C(C[C@H]1NCCC[C@@H]1O)Cn1cnc2ccsc2c1=O` (relative stereo): 0.00306 µg/mL (≈ 0.00996 µM).
The same measure, in the same setting: the same measure for `Cc1nc2ccccc2c(=O)n1CC(=O)C[C@H]1NCCC[C@@H]1O` (relative stereo): 0.116 µg/mL (≈ 0.368 µM).
`O=C(C[C@H]1NCCC[C@@H]1O)Cn1nnc2ccccc2c1=O` (relative stereo): the EC50 turned out to be 0.154 µg/mL (≈ 0.509 µM).
On the same count and under the same terms, the result for `O=C(C[C@H]1NCCC[C@@H]1O)Cn1ccc(=O)c2ccccc21` (relative stereo) reads > 1 µg/mL; that for `O=C(C[C@H]1NCCC[C@@H]1O)Cn1cnc2ncnc-2c1O` (relative stereo), 0.506 µg/mL (≈ 1.74 µM).
On the same count and under the same terms, the same measure for `O=C(C[C@H]1NCCC[C@@H]1O)Cn1cnc2ccc(F)cc2c1=O` (relative stereo): 0.00073 µg/mL (≈ 0.00229 µM); for `O=C(C[C@@H]1NCCC[C@H]1O)Cn1cnc2ccccc2c1=O` (single isomer, unassigned) [FEBRIFUGINE]: 0.00142 µg/mL (≈ 0.00471 µM).
Still for that read-out and setting: the result for `C[C@@H]1CC[C@H]2[C@@H](C)C(=O)O[C@@H]3O[C@@]4(C)CC[C@@H]1[C@]32OO4` [ARTEMISININ] reads 0.0179 µg/mL (≈ 0.0634 µM); that for `CCN(CC)CCCC(C)Nc1ccnc2cc(Cl)ccc12` (stereo not drawn) [CHLOROQUINE], 0.0475 µg/mL (≈ 0.148 µM).

System in the next series: not listed separately
Put plainly: Therapeutic index; LD50 for ICR mice (Mus musculus)/ED50 against Plasmodium berghei NK65. Conditions: read-out: Ratio LD50/ED50. In short, it runs like this: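 Index is mouse LD50 (oral acute toxicity) divided by oral ED50 against P. berghei in mice. For ED50, a 4-day suppressive test was used. Male ICR mice (18-20 g) were inoculated iv with 10⁶ parasitized RBC. Compound was given po in 5% gum arabic 2 h post-infection, then once daily on days 1-3. Parasitaemia was read from tail-blood thin films on day 4.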
For `O=c1c2ccccc2ncn1CCC[C@H]1NCCC[C@@H]1O`, the selectivity ratio was > 14.
Same read-out and setting: the result for `O=C(C[C@H]1NCCC[C@@H]1O)Cn1cnc2ccsc2c1=O` (relative stereo) reads 30; that for `O=C(C[C@@H]1NCCC[C@H]1O)Cn1cnc2ccccc2c1=O` (single isomer, unassigned) [FEBRIFUGINE], 17.

The test system of a further series is L929. Kind of series: Selectivity for L929 cells over Plasmodium falciparum FCR3 as EC50 ratio. Format: functional.
Conditions: not given
In short, it runs like this:
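Ratio of L929 EC50 to P. falciparum FCR-3 EC50. L929 EC50 by 48 h MTT assay. FCR-3 EC50 by pLDH assay: asynchronous parasites in human erythrocytes (2.0% hematocrit, 0.5% parasitaemia), RPMI with 10% human plasma. Incubated 72 h at 37 °C under 93% N₂/4% CO₂/3% O₂. Malstat/NBT-PES read-out at 650 nm; EC50 from dose-response curves.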
As to `O=c1c2ccccc2ncn1CCC[C@H]1NCCC[C@@H]1O`, the “Ratio EC50” value was 198.
Take `CC[C@H](O)[C@@H](CC(=O)Cn1cnc2ccccc2c1=O)NC`: the “Ratio EC50” value is reported as <6.44.
Take `O=C(C[C@H]1NCCC[C@@H]1O)Cn1cnc2ccsc2c1=O` (relative stereo): the “Ratio EC50” value worked out at 184.
The same measure, in the same setting: the result for `Cc1nc2ccccc2c(=O)n1CC(=O)C[C@H]1NCCC[C@@H]1O` (relative stereo) reads 134; that for `O=C(C[C@H]1NCCC[C@@H]1O)Cn1nnc2ccccc2c1=O` (relative stereo), 106.
Same read-out and setting: the result for `O=C(C[C@H]1NCCC[C@@H]1O)Cn1cnc2ncnc-2c1O` (relative stereo) reads >198; that for `O=C(C[C@H]1NCCC[C@@H]1O)Cn1cnc2ccc(F)cc2c1=O` (relative stereo), 108.
Same read-out and setting: the result for `O=C(C[C@@H]1NCCC[C@H]1O)Cn1cnc2ccccc2c1=O` (single isomer, unassigned) [FEBRIFUGINE] reads 118.
Take `C[C@@H]1CC[C@H]2[C@@H](C)C(=O)O[C@@H]3O[C@@]4(C)CC[C@@H]1[C@]32OO4` [ARTEMISININ]: the “Ratio EC50” value was >5590.
Still for that read-out and setting: the same measure for `CCN(CC)CCCC(C)Nc1ccnc2cc(Cl)ccc12` (stereo not drawn) [CHLOROQUINE]: 392.

System in a further series: not listed separately
Put plainly: Toxicity in po dosed ICR mouse. Format: organism-based. Conditions: in vivo. In short, it runs like this: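 Acute toxicity in mice, compound given orally. LD50 determined.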
For the compound `O=c1c2ccccc2ncn1CCC[C@H]1NCCC[C@@H]1O`, the LD50 is > 320 mg/kg.
On the same count and under the same terms, the same measure for `O=C(C[C@H]1NCCC[C@@H]1O)Cn1cnc2ccsc2c1=O` (relative stereo): 88 mg/kg; for `O=C(C[C@H]1NCCC[C@@H]1O)Cn1cnc2ccc(F)cc2c1=O` (relative stereo): < 2.5 mg/kg; for `O=C(C[C@@H]1NCCC[C@H]1O)Cn1cnc2ccccc2c1=O` (single isomer, unassigned) [FEBRIFUGINE]: 7.1 mg/kg.

A further series concerns L929. Put plainly: Cytotoxicity against mouse L929 cells by MTT assay.
Conditions: not given
Format: functional, cell-based. In a few lines: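 MTT assay in mouse L929 cells (1.8 × 10⁴ cells/well) in RPMI-1640 with 10% FBS. Compound added in distilled water or 10% DMSO (added solution), then 48 h at 37 °C, 5% CO₂. MTT 4 h, formazan dissolved in DMSO, absorbance read at 570 and 655 nm. EC50 from dose-response curve.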
Background: Formazan colour is commonly taken as a measure of viable cells.
`O=C(C[C@H]1NCCC[C@@H]1O)Nc1nc(O)c2ccccc2n1`: the concentration giving a half-maximal response (EC50) is > 100 µg/mL.
On the same count and under the same terms, the result for `O=C(CN1CCCC(O)C1)Cn1cnc2ccccc2c1=O` (stereo not drawn) reads > 100 µg/mL; that for `O=C(COC1CCCNC1)Cn1cnc2ccccc2c1=O` (stereo not drawn), > 100 µg/mL; that for `O=c1c2ccccc2ncn1CCC[C@H]1NCCC[C@@H]1O`, 4.45 µg/mL (≈ 15.5 µM).
The same measure, in the same setting: the same measure for `O=c1c2ccccc2ncn1CCCC[C@H]1NCCC[C@@H]1O`: > 100 µg/mL; for `O=c1c2ccccc2ncn1CC[C@H]1NCCC[C@@H]1O`: > 100 µg/mL; for `CC[C@H](O)[C@@H](CC(=O)Cn1cnc2ccccc2c1=O)NC`: 6.44 µg/mL (≈ 21.2 µM).
The same measure, in the same setting: the result for `O=C(C[C@H]1NCCC[C@@H]1O)Cn1cnc2ccsc2c1=O` (relative stereo) reads 0.563 µg/mL (≈ 1.83 µM).
For `Cc1nc2ccccc2c(=O)n1CC(=O)C[C@H]1NCCC[C@@H]1O` (relative stereo), it took 15.6 µg/mL (≈ 49.5 µM) to reach a half-maximal effect (EC50).
On the same count and under the same terms, the result for `O=C(C[C@H]1NCCC[C@@H]1O)Cn1nnc2ccccc2c1=O` (relative stereo) reads 16.4 µg/mL (≈ 54.2 µM); that for `O=C(C[C@H]1NCCC[C@@H]1O)Cn1ccc(=O)c2ccccc21` (relative stereo), > 100 µg/mL.
`O=C(C[C@H]1NCCC[C@@H]1O)Cn1cnc2ncnc-2c1O` (relative stereo): the concentration for a half-maximal effect (EC50) was > 100 µg/mL.
On the same count and under the same terms, the same measure for `O=C(C[C@H]1NCCC[C@@H]1O)Cn1cnc2ccc(F)cc2c1=O` (relative stereo): 0.079 µg/mL (≈ 0.247 µM).
Turning to `O=C(C[C@@H]1NCCC[C@H]1O)Cn1cnc2ccccc2c1=O` (single isomer, unassigned) [FEBRIFUGINE], the EC50 is 0.167 µg/mL (≈ 0.554 µM).
Still for that read-out and setting: the result for `C[C@@H]1CC[C@H]2[C@@H](C)C(=O)O[C@@H]3O[C@@]4(C)CC[C@@H]1[C@]32OO4` [ARTEMISININ] reads > 100 µg/mL; that for `CCN(CC)CCCC(C)Nc1ccnc2cc(Cl)ccc12` (stereo not drawn) [CHLOROQUINE], 18.6 µg/mL (≈ 58.1 µM).

The next series deals with Plasmodium falciparum. Kind of series: Antimalarial activity against chloroquine-resistant Plasmodium falciparum K1 by pLDH reporter assay. Format: functional, organism-based.
Conditions: not given
In short, it runs like this:
as §1
(A reporter such as luciferase makes a cellular process visible.)
Turning to `O=C(C[C@H]1NCCC[C@@H]1O)Nc1nc(O)c2ccccc2n1`, the EC50 was > 1 µg/mL.
Still for that read-out and setting: the result for `O=C(CN1CCCC(O)C1)Cn1cnc2ccccc2c1=O` (stereo not drawn) reads > 1 µg/mL.
The same measure, in the same setting: the result for `O=C(COC1CCCNC1)Cn1cnc2ccccc2c1=O` (stereo not drawn) reads > 1 µg/mL; that for `O=c1c2ccccc2ncn1CCC[C@H]1NCCC[C@@H]1O`, 0.0236 µg/mL (≈ 0.0821 µM).
The same measure, in the same setting: the result for `O=c1c2ccccc2ncn1CCCC[C@H]1NCCC[C@@H]1O` reads > 1 µg/mL.
For `O=c1c2ccccc2ncn1CC[C@H]1NCCC[C@@H]1O`, the EC50 was > 1 µg/mL.
Still for that read-out and setting: the result for `CC[C@H](O)[C@@H](CC(=O)Cn1cnc2ccccc2c1=O)NC` reads > 1 µg/mL; that for `O=C(C[C@H]1NCCC[C@@H]1O)Cn1cnc2ccsc2c1=O` (relative stereo), 0.00319 µg/mL (≈ 0.0104 µM).
Take `Cc1nc2ccccc2c(=O)n1CC(=O)C[C@H]1NCCC[C@@H]1O` (relative stereo): the EC50 was found to be 0.19 µg/mL (≈ 0.602 µM).
On the same count and under the same terms, the result for `O=C(C[C@H]1NCCC[C@@H]1O)Cn1ccc(=O)c2ccccc21` (relative stereo) reads > 1 µg/mL; that for `O=C(C[C@H]1NCCC[C@@H]1O)Cn1cnc2ncnc-2c1O` (relative stereo), 0.943 µg/mL (≈ 3.24 µM); that for `O=C(C[C@H]1NCCC[C@@H]1O)Cn1cnc2ccc(F)cc2c1=O` (relative stereo), 0.000916 µg/mL (≈ 0.00287 µM).
Same read-out and setting: the result for `O=C(C[C@@H]1NCCC[C@H]1O)Cn1cnc2ccccc2c1=O` (single isomer, unassigned) [FEBRIFUGINE] reads 0.0014 µg/mL (≈ 0.00465 µM); that for `C[C@@H]1CC[C@H]2[C@@H](C)C(=O)O[C@@H]3O[C@@]4(C)CC[C@@H]1[C@]32OO4` [ARTEMISININ], 0.0117 µg/mL (≈ 0.0414 µM); that for `CCN(CC)CCCC(C)Nc1ccnc2cc(Cl)ccc12` (stereo not drawn) [CHLOROQUINE], 0.375 µg/mL (≈ 1.17 µM).
